{"data": "Assay results pooled from the literature", "LATS1": "Serine/threonine-protein kinase LATS1 (LATS1, Homo sapiens, UniProt O95835)", "CA1": "Carbonic anhydrase 1 (CA1, Homo sapiens, UniProt P00915)", "SLC18A2": "Synaptic vesicular amine transporter (SLC18A2, Homo sapiens, UniProt Q05940)", "note": "Compare with care: the assays were run in different laboratories."}
{"Compound": "C=CCNc1c2c([nH]c(=O)c1C(=O)OCC)CCC2", "target": "Gag-Pol polyprotein, reverse transcriptase (gag-pol, Human immunodeficiency virus 1, UniProt P03366)", "test": "enzyme activity, inhibitor", "IC50 [µM]": "> 100"}
{"Compound": "Cc1cc(-c2ccnc3[nH]cc(F)c23)cc(F)c1[C@@]1(O)[C@H](C)CN(C2CCS(=O)(=O)CC2)C[C@@H]1C", "target": "LATS1", "test": "target engagement in cells, BRET", "IC50 [µM]": 0.136}
{"Compound": "CCOCCn1c(C2CCN(CCc3ccc(C(C)(C)C(=O)O)cc3)CC2)nc2ccccc21", "target": "CA1", "test": "enzyme activity, inhibitor, absorbance", "conditions": "pH 7.4", "IC50 [µM]": 14}
{"Compound": "COc1cc2ncnc(Nc3ccc(F)c(Cl)c3)c2cc1NC(=O)/C=C/CN1CCCCC1", "target": "SLC18A2", "test": "transporter uptake, inhibitor, radiometric", "conditions": "cell membranes", "IC50 [µM]": 0.433}
{"Compound": "COc1ccnc(C[S+]([O-])c2nc3ccc(OC(F)F)cc3[nH]2)c1OC (centres unmarked)", "target": "CA1", "test": "enzyme activity, inhibitor, absorbance", "conditions": "pH 7.4", "IC50 [µM]": 10.6}
{"Compound": "N#Cc1ccc2[nH]cc(CCCCN3CCN(c4ccc5oc(C(N)=O)cc5c4)CC3)c2c1", "target": "SLC18A2", "test": "transporter uptake, inhibitor, radiometric", "conditions": "cell membranes", "IC50 [µM]": 0.069}
{"Compound": "O=C(O)COCCN1CCN(C(c2ccccc2)c2ccc(Cl)cc2)CC1 (centres unmarked)", "target": "CA1", "test": "enzyme activity, inhibitor, absorbance", "conditions": "pH 7.4", "IC50 [µM]": 14.6}
{"Compound": "OC1(c2ccc(-c3ccnc4[nH]cc(F)c34)cc2)CCCNC1 (centres unmarked)", "target": "LATS1", "test": "target engagement in cells, BRET", "IC50 [µM]": 9.97}
{"Compound": "CCOc1ccccc1OCCN[C@H](C)Cc1ccc(OC)c(S(N)(=O)=O)c1", "target": "SLC18A2", "test": "transporter uptake, inhibitor", "IC50 [µM]": 1.86}
{"Compound": "OCCOCCN1CCN(C(c2ccccc2)c2ccc(Cl)cc2)CC1 (centres unmarked)", "target": "CA1", "test": "enzyme activity, inhibitor, absorbance", "conditions": "pH 7.4", "IC50 [µM]": 15.1}
{"Compound": "Clc1ccc(Cn2c(CN3CCCC3)nc3ccccc32)cc1", "target": "SLC18A2", "test": "transporter uptake, inhibitor", "IC50 [µM]": 7.23}
{"Compound": "Cc1cc(-c2ccnc3[nH]cc(F)c23)cc(F)c1[C@@]1(O)[C@H](C)CN(C2COC2)C[C@@H]1C", "target": "LATS1", "test": "target engagement in cells, BRET", "IC50 [µM]": 0.058}
{"Compound": "OC1(c2ccc(Cl)c(C(F)(F)F)c2)CCN(CCCC(c2ccc(F)cc2)c2ccc(F)cc2)CC1", "target": "SLC18A2", "test": "transporter uptake, inhibitor, radiometric", "conditions": "cell membranes", "IC50 [µM]": 0.594}
{"Compound": "CC(=O)N1C[C@@H](C)[C@](O)(c2c(C)cc(-c3ccnc4[nH]cc(F)c34)cc2F)[C@@H](C)C1", "target": "LATS1", "test": "target engagement in cells, BRET", "IC50 [µM]": 0.077}
{"Compound": "Nc1nc2c(ncn2COCCO)c(=O)[nH]1", "target": "CA1", "test": "enzyme activity, inhibitor, absorbance", "conditions": "pH 7.4", "IC50 [µM]": 10.8}
{"Compound": "NC(=O)c1nnn(Cc2cc(Cl)c(C(=O)c3ccc(Cl)cc3)c(Cl)c2)c1N", "target": "Alpha-2A adrenergic receptor (ADRA2A, Homo sapiens, UniProt P08913)", "test": "cAMP, antagonist", "IC50 [µM]": 0.612}
{"Compound": "OC1(c2ccc(-c3ccnc4[nH]cc(F)c34)cc2)CNC1", "target": "LATS1", "test": "target engagement in cells, BRET", "IC50 [µM]": 28.4}
{"Compound": "CCCCN(CCCC)CCC(O)c1cc2c(Cl)cc(Cl)cc2c2cc(C(F)(F)F)ccc12 (centres unmarked)", "target": "SLC18A2", "test": "transporter uptake, inhibitor, radiometric", "conditions": "cell membranes", "IC50 [µM]": 0.94}
{"Compound": "OC1(c2ccc(-c3ccnc4[nH]cc(F)c34)cc2)CCNC1 (centres unmarked)", "target": "LATS1", "test": "target engagement in cells, BRET", "IC50 [µM]": 10.3}
{"Compound": "CC(C)[C@H](N)C(=O)OCCOCn1cnc2c(=O)[nH]c(N)nc21", "target": "Carbonic anhydrase 2 (CA2, Homo sapiens, UniProt P00918)", "test": "enzyme activity, inhibitor, absorbance", "conditions": "pH 7.4", "IC50 [µM]": 9.1}
